In brackets after ≈: the same amount, converted by molar mass. Activity calls are given as the source filed them. No cut-off for these calls is given here.
How the values were obtained:
Candida albicans [1] = assay: Antifungal activity against Candida albicans ATCC 28366 assessed as reduction in fungal growth incubated for 24 hrs by plate count determination; assay type: functional, organism-based
Candida albicans [2] = assay: Antibiofilm activity against Candida albicans ATCC 28366 incubated for 24 to 48 hrs by crystal violet staining based absorbance spectrometry analysis; assay type: functional, organism-based; settings: time 24-48 hrs
Summary of the method: (§1)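 Overnight cultures (37 °C, aerobic, Sabouraud pH 7.0) adjusted to OD660 0.2, mixed 1:1 with two-fold serial dilutions in medium and incubated at 37 °C. Biofilm stained with crystal violet, dye released in 75% ethanol, A550 read. Growth relative to compound-free wells (100%) after blank subtraction. At least two independent experiments in triplicate, t test.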

Candida albicans [3] = assay: Antibiofilm activity against Candida albicans ATCC 28366 assessed as disruption of preformed biofilm incubated for 12 hrs by crystal violet staining based absorbance spectrometry analysis; assay type: functional, organism-based
Summary of the method: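 Mature biofilms grown 36 to 48 h in Sabouraud pH 7.0 without compound; medium and free cells removed, rinsed with 50 mM PBS pH 7.0, then two-fold serial dilutions in PBS added for 12 h at 37 °C. Residual biofilm stained with crystal violet, dye released in 75% ethanol, A550 read. PBS-treated biofilms as controls.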

Candida albicans [4] = assay: Antibiofilm activity against Candida albicans ATCC 28366 at 1 ug/ml incubated for 24 to 48 hrs by crystal violet staining based absorbance spectrometry analysis; assay type: functional, organism-based; settings: dose 1.0 µg/ml, time 24-48 hrs; summary of the method: as §1
Candida albicans [5] = assay: Antibiofilm activity against Candida albicans LAM-1 assessed as reduction in fungal growth at 1 to 4 ug/ml incubated for 4 hrs in spider medium by plate count determination; assay type: functional, organism-based; settings: dose 1-4 µg/ml
Summary of the method: (§2)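 After the 4 h, 37 °C morphogenesis incubation in Spider medium (YPD overnight inoculum, 50 µL into 5 mL), OD660 measured to follow fungal growth; C. albicans viability confirmed by plate count.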

Candida albicans [6] = assay: Antibiofilm activity against Candida albicans LAM-1 at 4 ug/ml incubated for 24 to 48 hrs by crystal violet staining based absorbance spectrometry analysis; assay type: functional, organism-based; settings: dose 4.0 µg/ml, time 24-48 hrs; summary of the method: as §1
Candida albicans [7] = assay: Antibiofilm activity against Candida albicans ATCC 28366 assessed as inhibition of morphogenesis at 1 to 4 ug/ml incubated for 4 hrs in spider medium by microscopic analysis; assay type: functional, organism-based; settings: dose 1-4 µg/ml
Summary of the method: (§3)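 Yeast-form cells grown overnight in YPD at 30 °C. 50 µL inoculated into 5 mL hypha-inducing medium (e.g., Spider: 1% nutrient broth, 1% mannitol, 0.2% K2HPO4, pH 7.2) containing two-fold dilutions, then 4 h at 37 °C. At least 100 cells per replicate counted as hypha (pseudohyphae and intermediates included) or yeast. Compound-free control for maximal conversion. At least two independent experiments in triplicate.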

Candida albicans [8] = assay: Antibiofilm activity against Candida albicans ATCC 28366 assessed as reduction in fungal growth at 1 to 4 ug/ml incubated for 4 hrs in spider medium by plate count determination; assay type: functional, organism-based; settings: dose 1-4 µg/ml; summary of the method: as §2
Candida albicans [9] = assay: Antifungal activity against Candida albicans ATCC 28366 assessed as reduction in fungal growth at up to 64 ug/ml incubated for 24 hrs by plate count determination; assay type: functional, organism-based; settings: dose <= 64.0 µg/ml
Candida albicans [10] = assay: Antibiofilm activity against Candida albicans ATCC 28366 assessed as inhibition of morphological switching at 1 ug/ml incubated for 4 hrs in YPD medium with fetal bovine serum by microscopic analysis; assay type: functional, organism-based; settings: dose 1.0 µg/ml; summary of the method: as §3
Candida albicans [11] = assay: Antibiofilm activity against Candida albicans ATCC 28366 assessed as inhibition of filamentation at 2 ug/ml incubated for 4 hrs in Lee's medium by microscopic analysis; assay type: functional, organism-based; settings: dose 2.0 µg/ml; summary of the method: as §3
[12] = Cytotoxicity against human B11 cells assessed as reduction in cell viability at 96 ug/ml incubated for 2 hrs by MTT assay; assay type: toxicity, cell-based; settings: b11, 2 h, dose 96 µg/ml
Summary of the method: (§4)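 B11 human oral epithelial cells in K-SFM with bovine pituitary extract and EGF, grown to confluence (1 × 10⁵ cells/well, 37 °C, 5% CO2). Treated with two-fold dilutions from 96 to 1.5 µg/mL for 2 or 24 h, then MTT viability read. Triplicate, mean ± SD.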

Candida albicans [13] = assay: Antibiofilm activity against Candida albicans ATCC 28366 assessed as reduction in filamentation by measuring joint hyphae cell elongation at 1 ug/ml incubated for 4 hrs in spider medium by microscopic analysis; assay type: functional, organism-based; settings: dose 1.0 µg/ml; summary of the method: as §3
Candida albicans [14] = assay: Antibiofilm activity against Candida albicans ATCC 28366 assessed as inhibition of nitrogen deprivation induced morphological switching at 1 to 4 ug/ml incubated for 4 hrs in SLAD media by microscopic analysis; assay type: functional, organism-based; settings: dose 1-4 µg/ml; summary of the method: as §3
Candida albicans [15] = assay: Antibiofilm activity against Candida albicans ATCC 28366 assessed as short hyphae formation at 2 ug/ml incubated for 4 hrs in spider medium by microscopic analysis; assay type: functional, organism-based; settings: dose 2.0 µg/ml; summary of the method: as §3
Candida albicans [16] = assay: Antibiofilm activity against Candida albicans ATCC 28366 assessed as small subpopulation of hyphae formation at 2 ug/ml incubated for 4 hrs in spider medium by microscopic analysis; assay type: functional, organism-based; settings: dose 2.0 µg/ml; summary of the method: as §3
Candida albicans [17] = assay: Antibiofilm activity against Candida albicans ATCC 28366 assessed as reduction in hyphae formation at 4 ug/ml incubated for 4 hrs in spider medium by microscopic analysis; assay type: functional, organism-based; settings: dose 4.0 µg/ml; summary of the method: as §3
Candida albicans [18] = assay: Antibiofilm activity against FITC labeled Candida albicans ATCC 28366 in human GMSM-K cells assessed as reduction in fungal adherence to cells incubated for 4 hrs by fluorescence microscopic analysis; assay type: functional, organism-based; settings: dose 6-48 µg/ml
Summary of the method: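 Confluent GMSM-K monolayers (DMEM, 10% FBS) pre-incubated 30 min with two-fold dilutions in DMEM (37 °C, 5% CO2). FITC-labelled yeast (0.03 mg/mL FITC in 0.5 M NaHCO3 pH 8, 30 min, 37 °C) added at MOI 10³ for 4 h. After PBS washes, fluorescence read (ex 495/em 525 nm) as % of compound-free wells. Two independent experiments in triplicate.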

[19] = Cytotoxicity against human B11 cells assessed as reduction in cell viability at >=24 ug/ml incubated for 24 hrs by MTT assay; assay type: toxicity, cell-based; settings: b11, 24 h, dose > 24 µg/ml; summary of the method: as §4
Candida albicans [20] = assay: Antibiofilm activity against Candida albicans ATCC 28366 assessed as inhibition of N-acetylglucosamine induced morphological switching at 1 to 4 ug/ml incubated for 4 hrs by microscopic analysis; assay type: functional, organism-based; settings: dose 1-4 µg/ml; summary of the method: as §3
Candida albicans [21] = assay: Antibiofilm activity against Candida albicans ATCC 28366 assessed as inhibition of biofilm formation at 0.5 to 32 ug/ml incubated for 24 to 48 hrs by crystal violet staining based absorbance spectrometry analysis; assay type: functional, organism-based; settings: dose 0.5-32 µg/ml, time 24-48 hrs; summary of the method: as §1
Candida albicans [22] = assay: Antifungal activity against Candida albicans ATCC 28366 assessed as inhibition of fungal growth incubated for 24 hrs by plate count determination; assay type: functional
Summary of the method: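 Biofilm-assay setup (Sabouraud pH 7.0, inoculum OD660 0.2, serial two-fold dilutions, 37 °C). […] Highest value kept when replicates differ. At least two independent experiments in triplicate.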

Candida albicans [23] = assay: Antibiofilm activity against Candida albicans ATCC 28366 at up to 96 ug/ml incubated for 24 to 48 hrs by crystal violet staining based absorbance spectrometry analysis; assay type: functional, organism-based; settings: dose <= 96.0 µg/ml, time 24-48 hrs; summary of the method: as §1
Candida albicans [24] = assay: Antibiofilm activity against Candida albicans ATCC 28366 at 48 ug/ml incubated for 24 to 48 hrs by crystal violet staining based absorbance spectrometry analysis; assay type: functional, organism-based; settings: dose 48.0 µg/ml, time 24-48 hrs; summary of the method: as §1
Candida albicans [25] = assay: Antibiofilm activity against Candida albicans ATCC 28366 assessed as inhibition of biofilm formation at 2 ug/ml incubated for 24 to 48 hrs by crystal violet staining based absorbance spectrometry analysis; assay type: functional, organism-based; settings: dose 2.0 µg/ml, time 24-48 hrs; summary of the method: as §1
Candida albicans [26] = assay: Fungicidal activity against Candida albicans ATCC 28366 assessed as prevention of colony formation incubated for 24 hrs; assay type: functional

Oc1ccc(C[C@@H]2CN[C@H](Cc3ccc(O)cc3)CN2)cc1
Activity (Candida albicans [1]): inactive
Activity (Candida albicans [2]): inactive
Activity (Candida albicans [3]): inactive

c1ccc(COc2ccc(C[C@H]3CN[C@@H](Cc4ccccc4)CN3)cc2)cc1
Activity (Candida albicans [4]): Active
Activity (Candida albicans [5]): inactive
Activity (Candida albicans [6]): Active
inhibition (Candida albicans [7]): Active
Activity (Candida albicans [8]): inactive
Activity (Candida albicans [9]): inactive
inhibition (Candida albicans [10]): Active
inhibition (Candida albicans [11]): Active
Activity (Candida albicans [3]): inactive
Activity [12]: Toxic
Activity (Candida albicans [13]): inactive
inhibition (Candida albicans [14]): inactive
Activity (Candida albicans [15]): Active
Activity (Candida albicans [16]): Active
Activity (Candida albicans [17]): Active
Activity (Candida albicans [18]): Dose-Dependent Effect
Activity [19]: Toxic
inhibition (Candida albicans [20]): inactive
inhibition (Candida albicans [21]): Active
MIC (Candida albicans [22]): 96 µg/mL (≈ 258 µM)

c1ccc(C[C@H]2CN[C@H](Cc3ccccc3)CN2)cc1
Activity (Candida albicans [23]): inactive
Activity (Candida albicans [3]): inactive

CN1C[C@H](Cc2ccc(OCc3ccccc3)cc2)N(C)C[C@@H]1Cc1ccc(OCc2ccccc2)cc1
Activity (Candida albicans [1]): inactive
Activity (Candida albicans [2]): inactive

c1ccc(COc2ccc(C[C@@H]3CN[C@@H](Cc4ccccc4)CN3)cc2)cc1
Activity (Candida albicans [9]): inactive
Activity (Candida albicans [3]): inactive
inhibition (Candida albicans [21]): Active
MIC (Candida albicans [22]): > 128 µg/mL

Oc1ccc(C[C@H]2CN[C@@H](Cc3ccccc3)CN2)cc1
Activity (Candida albicans [1]): inactive
Activity (Candida albicans [2]): inactive
Activity (Candida albicans [3]): inactive

c1ccc(C[C@H]2CN[C@@H](Cc3ccccc3)CN2)cc1
Activity (Candida albicans [23]): inactive
Activity (Candida albicans [3]): inactive

CN1C[C@H](Cc2ccccc2)N(C)C[C@H]1Cc1ccccc1
Activity (Candida albicans [23]): inactive

c1ccc(COc2ccc(C[C@H]3CN[C@H](Cc4ccc(OCc5ccccc5)cc4)CN3)cc2)cc1
Activity (Candida albicans [3]): inactive
Activity (Candida albicans [24]): Active
MIC (Candida albicans [22]): > 128 µg/mL

c1ccc(COc2ccc(C[C@@H]3CN[C@H](Cc4ccc(OCc5ccccc5)cc4)CN3)cc2)cc1
inhibition (Candida albicans [25]): Active
MFC (Candida albicans [26]): 24 µg/mL (≈ 50.1 µM)
Activity (Candida albicans [3]): inactive
MIC (Candida albicans [22]): 24 µg/mL (≈ 50.1 µM)
